Molecules are shown by their SMILES.

For test [1], the system named is Human immunodeficiency virus 1. As to the kind of experiment: The antiviral potency (IC90) was assessed by measuring their effect on the accumulation of viral RNA transcripts on HIV-1 RF infected MT-2 cells. Format: functional. To be noted: Human immunodeficiency virus 1, MT2. Summed up:
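HIV-1 RF infection of MT-2 cells; the read-out is viral RNA transcript accumulation measured 3 days after infection. IC90 is taken from this read-out.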

The target in test [2] is Human immunodeficiency virus type 1 protease (Human immunodeficiency virus 1, UniProt Q72874). The test can be described thus: Binding affinity for HIV-1 protease enzyme was measured by using fluorescent peptide substrate.

For `O=C1N(Cc2ccc(O)cc2)[C@H](Cc2ccccc2)[C@H](O)[C@@H](O)[C@@H](Cc2ccccc2)N1Cc1ccc(O)cc1`, in test [1], it took 32 nM to reach the 90% level (IC90).
Regarding `N#CN=C1N(Cc2cccc(C#N)c2)[C@H](Cc2ccccc2)[C@H](O)[C@@H](O)[C@@H](Cc2ccccc2)N1Cc1cccc(C#N)c1`, the 90% effect level in test [1] (IC90) was put at 3100 nM. The same compound had a Ki in test [2] of 27 nM.
Consider `O=C1N(CC2CCCCC2)[C@H](Cc2ccccc2)[C@H](O)[C@@H](O)[C@@H](Cc2ccccc2)N1CC1CCCCC1`, for which, in test [1], the IC90 turned out to be 96000 nM.
`N#CN=C1N(Cc2ccc(C#N)cc2)[C@H](Cc2ccccc2)[C@H](O)[C@@H](O)[C@@H](Cc2ccccc2)N1Cc1ccc(C#N)cc1` came in with an IC90 in test [1] of 7700 nM. For the same compound, in test [2], the Ki stood at 128 nM.
For `O=C1N(Cc2cccc(OCc3ccccc3)c2)[C@H](Cc2ccccc2)[C@H](O)[C@@H](O)[C@@H](Cc2ccccc2)N1Cc1cccc(OCc2ccccc2)c1`, in that order: more than 70000 nM and 340 nM.
For `N#CN=C1N(Cc2ccccc2)[C@H](Cc2ccccc2)[C@H](O)[C@@H](O)[C@@H](Cc2ccccc2)N1Cc1ccccc1`, in that order: 3800 nM and 20 nM.
The matching figures for `N#CN=C1N(Cc2cccc(OCc3ccccc3)c2)[C@H](Cc2ccccc2)[C@H](O)[C@@H](O)[C@@H](Cc2ccccc2)N1Cc1cccc(OCc2ccccc2)c1`: more than 67300 nM and 1370 nM.
For the compound `N#CN=C1N(CC2CCCC2)[C@H](Cc2ccccc2)[C@H](O)[C@@H](O)[C@@H](Cc2ccccc2)N1CC1CCCC1`, it took 350 nM to reach the 90% level in test [1] (IC90). The compound also gave an inhibition constant (Ki) in test [2] of 1.5 nM.
With `CC(C)=CCN1C(=NC#N)N(CC=C(C)C)[C@H](Cc2ccccc2)[C@H](O)[C@@H](O)[C@H]1Cc1ccccc1`, in test [1], the concentration for an effect of 90% (IC90) worked out at 4700 nM. Besides, the affinity in test [2], expressed as Ki, was 30 nM.
For `N#CN=C1N(CC2CC2)[C@H](Cc2ccccc2)[C@H](O)[C@@H](O)[C@@H](Cc2ccccc2)N1CC1CC1`, in that order: 5000 nM and 22 nM.
Consider `CC(C)CCN1C(=NC#N)N(CCC(C)C)[C@H](Cc2ccccc2)[C@H](O)[C@@H](O)[C@H]1Cc1ccccc1`, for which it took 1100 nM to reach the 90% level in test [1] (IC90). The compound also showed a Ki in test [2] of 3.8 nM.
The matching figures for `N#CN=C1N(Cc2ccc(OCc3ccccc3)cc2)[C@H](Cc2ccccc2)[C@H](O)[C@@H](O)[C@@H](Cc2ccccc2)N1Cc1ccc(OCc2ccccc2)cc1`: 67300 nM and 900 nM.
For `CCCCN1C(=NC#N)N(CCCC)[C@H](Cc2ccccc2)[C@H](O)[C@@H](O)[C@H]1Cc1ccccc1`, in that order: 2600 nM and 2.7 nM.
Regarding `N#CN=C1N(Cc2cccc(CO)c2)[C@H](Cc2ccccc2)[C@H](O)[C@@H](O)[C@@H](Cc2ccccc2)N1Cc1cccc(CO)c1`, the concentration for an effect of 90% (IC90) in test [1] came to 590 nM. The compound further came in with a Ki in test [2] of 1.7 nM.
For `N#CN=C1N(Cc2ccc(CO)cc2)[C@H](Cc2ccccc2)[C@H](O)[C@@H](O)[C@@H](Cc2ccccc2)N1Cc1ccc(CO)cc1`, in that order: 3200 nM and 11 nM.
The compound `O=C1N(Cc2ccc3ccccc3c2)[C@H](Cc2ccccc2)[C@H](O)[C@@H](O)[C@@H](Cc2ccccc2)N1Cc1ccc2ccccc2c1` displayed an IC90 in test [1] of 3900 nM. In test [2], this compound showed a Ki of 0.31 nM.
As to `CC(C)CCN1C(=O)N(CCC(C)C)[C@H](Cc2ccccc2)[C@H](O)[C@@H](O)[C@H]1Cc1ccccc1`, the 90% effect level in test [1] (IC90) was put at 4300 nM.
Regarding `Nc1cccc(CN2C(=O)N(Cc3cccc(N)c3)[C@H](Cc3ccccc3)[C@H](O)[C@@H](O)[C@H]2Cc2ccccc2)c1` [MOZENAVIR], the 90% effect level in test [1] (IC90) was put at 130 nM. This compound also gave a Ki in test [2] of 0.28 nM.
`CCCN1C(=NC#N)N(CCC)[C@H](Cc2ccccc2)[C@H](O)[C@@H](O)[C@H]1Cc1ccccc1` came in with an IC90 in test [1] of 7400 nM. In addition, the inhibitory constant (Ki) in test [2] was 14 nM.
Consider `Nc1ccc(CN2C(=O)N(Cc3ccc(N)cc3)[C@H](Cc3ccccc3)[C@H](O)[C@@H](O)[C@H]2Cc2ccccc2)cc1`, for which the IC90 in test [1] was 110 nM. This compound showed a Ki in test [2] of 1.1 nM.
`C=CCN1C(=NC#N)N(CC=C)[C@H](Cc2ccccc2)[C@H](O)[C@@H](O)[C@H]1Cc1ccccc1` returned an IC90 in test [1] of 51000 nM. Moreover, affinity in test [2] was put at a Ki of 37 nM.
For `N#Cc1cccc(CN2C(=O)N(Cc3cccc(C#N)c3)[C@H](Cc3ccccc3)[C@H](O)[C@@H](O)[C@H]2Cc2ccccc2)c1`, in test [1], it took 2200 nM to reach the 90% level (IC90).
The compound `N#CN=C1N(Cc2ccc([N+](=O)[O-])cc2)[C@H](Cc2ccccc2)[C@H](O)[C@@H](O)[C@@H](Cc2ccccc2)N1Cc1ccc([N+](=O)[O-])cc1` came in with an IC90 in test [1] of 19300 nM. Further, the Ki in test [2] turned out to be 67 nM.
`N#Cc1ccc(CN2C(=O)N(Cc3ccc(C#N)cc3)[C@H](Cc3ccccc3)[C@H](O)[C@@H](O)[C@H]2Cc2ccccc2)cc1` came in with an IC90 in test [1] of 5800 nM. Besides, the inhibitory constant (Ki) in test [2] came out at 52 nM.
The compound `N#CN=C1N(Cc2ccc(O)cc2)[C@H](Cc2ccccc2)[C@H](O)[C@@H](O)[C@@H](Cc2ccccc2)N1Cc1ccc(O)cc1` registered a 90% effect concentration (IC90) in test [1] of 250 nM. In test [2], this compound displayed an inhibition constant Ki of 2.6 nM.
The matching figures for `N#CN=C1N(CC2CCCCC2)[C@H](Cc2ccccc2)[C@H](O)[C@@H](O)[C@@H](Cc2ccccc2)N1CC1CCCCC1`: 1100 nM and 5.7 nM.
As for `N#CN=C1N(Cc2cccc(N)c2)[C@H](Cc2ccccc2)[C@H](O)[C@@H](O)[C@@H](Cc2ccccc2)N1Cc1cccc(N)c1`, the 90% effect level in test [1] (IC90) was put at 500 nM. In test [2], the affinity, expressed as Ki, was 7.4 nM.
In test [1], `O=C1N(Cc2ccc(OCc3ccccc3)cc2)[C@H](Cc2ccccc2)[C@H](O)[C@@H](O)[C@@H](Cc2ccccc2)N1Cc1ccc(OCc2ccccc2)cc1` yielded a concentration for an effect of 90% (IC90) of more than 70000 nM. Further, the Ki in test [2] was found to be 542 nM.
The compound `N#CN=C1N(CC2CCC2)[C@H](Cc2ccccc2)[C@H](O)[C@@H](O)[C@@H](Cc2ccccc2)N1CC1CCC1` displayed a concentration for an effect of 90% (IC90) in test [1] of 840 nM. In test [2], the Ki is 2 nM.
In test [1], `N#CN=C1N(Cc2ccc3ccccc3c2)[C@H](Cc2ccccc2)[C@H](O)[C@@H](O)[C@@H](Cc2ccccc2)N1Cc1ccc2ccccc2c1` gave a 90% effect concentration (IC90) of more than 79000 nM. For the same compound, the inhibitory constant (Ki) in test [2] was found to be 22 nM.
The matching figures for `N#CN=C1N(Cc2cccc(O)c2)[C@H](Cc2ccccc2)[C@H](O)[C@@H](O)[C@@H](Cc2ccccc2)N1Cc1cccc(O)c1`: 130 nM and 0.72 nM.
As for `CC(C)=CCN1C(=O)N(CC=C(C)C)[C@H](Cc2ccccc2)[C@H](O)[C@@H](O)[C@H]1Cc1ccccc1`, the IC90 in test [1] was found to be 860 nM. For the same compound, the inhibition constant Ki in test [2] is 1.6 nM.
Regarding `O=C1N(Cc2ccc([N+](=O)[O-])cc2)[C@H](Cc2ccccc2)[C@H](O)[C@@H](O)[C@@H](Cc2ccccc2)N1Cc1ccc([N+](=O)[O-])cc1`, the concentration for an effect of 90% (IC90) in test [1] was 8400 nM. In addition, the affinity in test [2], expressed as Ki, was 32 nM.
Compound `N#CN=C1N(Cc2cccc([N+](=O)[O-])c2)[C@H](Cc2ccccc2)[C@H](O)[C@@H](O)[C@@H](Cc2ccccc2)N1Cc1cccc([N+](=O)[O-])c1` gave an IC90 in test [1] of 17700 nM. The inhibition constant Ki in test [2] was determined as 89 nM.
In the case of `O=C1N[C@H](Cc2ccccc2)[C@H](O)[C@@H](O)[C@@H](Cc2ccccc2)N1`, the affinity in test [2] corresponds to a Ki of 267 nM.
With `NC(=O)NC1=N[C@H](Cc2ccccc2)[C@H](O)[C@@H](O)[C@@H](Cc2ccccc2)N1`, in test [1], the 90% effect concentration (IC90) was more than 142000 nM. Further, in test [2], the Ki is more than 12500 nM.
For `N#CN=C1N(Cc2ccc(N)cc2)[C@H](Cc2ccccc2)[C@H](O)[C@@H](O)[C@@H](Cc2ccccc2)N1Cc1ccc(N)cc1`, in that order: 2300 nM and 25 nM.
`O=C1N(Cc2ccc(CO)cc2)[C@H](Cc2ccccc2)[C@H](O)[C@@H](O)[C@@H](Cc2ccccc2)N1Cc1ccc(CO)cc1` [DMP-323] registered an IC90 in test [1] of 57 nM.
